From PubChem
MrgX1 PAM: allosterically activates human MrgX1 receptor signaling; Q96LB2; MrgX1-HEK293, Fluo-4 calcium flux, FDSS; hits give high values; B-score at 10 µM; 310,000 tested, 0.63% active; AID 588675;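 active means plate-corrected calcium response at least 3 library SD above typical, normal starting fluorescence, not activating the receptor alone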;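 further: compound read alongside a low EC10 to EC30 dose of BAM8-22 agonist; peak minus trough fluorescence over baseline measured at the second addition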
Target sequence (Q96LB2 whole entry, looked up): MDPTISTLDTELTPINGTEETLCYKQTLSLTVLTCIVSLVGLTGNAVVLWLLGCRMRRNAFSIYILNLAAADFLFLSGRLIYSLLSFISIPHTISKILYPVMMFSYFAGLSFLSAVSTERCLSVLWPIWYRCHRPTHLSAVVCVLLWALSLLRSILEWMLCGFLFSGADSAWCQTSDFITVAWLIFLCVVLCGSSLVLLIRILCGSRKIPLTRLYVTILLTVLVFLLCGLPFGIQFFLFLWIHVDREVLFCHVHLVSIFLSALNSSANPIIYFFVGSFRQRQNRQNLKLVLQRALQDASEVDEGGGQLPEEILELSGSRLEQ
MrgX1 antagonist: antagonists of human MrgX1 receptor; MRGX1-HEK293 calcium flux, Fluo-4, BAM8-22 antagonism; hits give low values; B-score at 10 µM; 310,000 tested, 1.3% active; AID 588676;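 active means calcium-response B-score plate-corrected more than 3 library SD below zero, starting fluorescence within 5 deviations, no agonist response on first addition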;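 further: peak minus trough fluorescence over baseline after final BAM8-22 challenge near maximal dose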
RGS4 act: RGS4 potentiation or activation; HEK293 M3R/inducible RGS4, carbachol calcium flux Fluo4; hits give low values; B-score at 10 µM; 310,000 tested, 0.92% active; AID 463111;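 active means B-score of the integrated calcium signal more than 4 SD below the library mean, with starting fluorescence not abnormally high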;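 further: negative B-score means reduced calcium response which marks RGS4 activation or potentiation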
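Assay system: HEK293 FlpIn-TREx cells, stable M3R, doxycycline-inducible RGS4 / Probe or stimulus: carbachol, ECmax concentration / Times: overnight RGS4 induction, 30 min dye load 37 °C, 20 min compound RT / Signal: kinetic calcium fluorescence imaging with Fluo4-AM dye, 2 µM / Measure: Agonist-evoked peak-minus-minimum fluorescence over baseline, integrated ratio, B score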
MrgX1 ag: human MrgX1 receptor agonism, primary screen; B-score at 10 µM; Q96LB2; 310,000 tested, 0.44% active; MrgX1-HEK293 cells, Fluo-4 calcium fluorescence, agonist mode; hits give high values;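 active means calcium response B-score plate-corrected fluorescence ratio at least 3 library SD, with starting fluorescence B-score inside 5 SD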
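Test system: HEK293 cells stably expressing human MrgX1 receptor; amount: 15,000 cells per well; doses: compound delivered in addition one of three; times: overnight plating before 1 h dye loading; detection: Fluo-4 NW calcium-flux fluorescence, kinetic read; read-out basis: B-scored fluorescence response ratio; controls: positive and negative controls per plate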
RGS4 inh: human RGS4 inhibition. P49798. HEK293 M3R/RGS4 inducible, Fluo-4 calcium flux; hits give high values; triggered by carbachol at its EC20. B-score at 10 µM. 310,000 tested, 0.45% active. AID 463165;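 active means B-score, a plate-corrected calcium signal, over three deviations above library mean, with baseline fluorescence within five deviations of library mean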;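 further: RGS4 expression induced by doxycycline in cells with stable M3 receptor; B-score is computed from the integrated fluorescence ratio over baseline after carbachol; higher B-score means a larger calcium signal and so more RGS4 inhibition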
Target sequence (P49798 whole entry, looked up): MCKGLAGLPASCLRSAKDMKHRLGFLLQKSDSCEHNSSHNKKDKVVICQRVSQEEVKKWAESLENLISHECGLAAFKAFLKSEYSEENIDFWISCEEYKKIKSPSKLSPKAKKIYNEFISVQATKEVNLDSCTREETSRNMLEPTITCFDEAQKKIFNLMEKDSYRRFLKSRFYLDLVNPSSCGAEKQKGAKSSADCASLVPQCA
Numbers stand for hits; n = inactive; x = no result shown. Compounds with a hit are over-represented: about 3.5% of the library has one in this group of screens.

SMILES | MrgX1 PAM | MrgX1 antagonist | RGS4 act | MrgX1 ag | RGS4 inh
Cc1ccc(C(=O)Nc2nnc(S(=O)(=O)N3CCCCCC3)s2)cc1 | n | n | n | n | n
Cc1nn(CC(=O)NC(=O)NC2CCCCC2C)c(=O)c(C#N)c1C (stereo not given) | n | n | n | n | n
O=[N+]([O-])c1ccccc1/C=N\N1CCN(c2ccccc2)CC1 | 6.9 | n | n | n | n
Cn1c(=O)c2c(nc(Sc3ncnn3CC(=O)NC3CCCCC3)n2C)n(C)c1=O | n | n | n | n | n
COc1ccc(CCNC(=O)CC(c2ccccc2)c2cccc(C)c2O)cc1OC (stereo not given) | n | -5.9 | n | n | n
COc1ccccc1-c1cnn2c(NCCc3ccccc3)cc(C)nc12 | n | n | -7.41 | n | n
COC(=O)c1sc(-c2ccc(Cl)cc2)cc1NC(=O)COCC(=O)O | n | n | n | n | n
COc1ccc(-c2nn(-c3ccccc3)cc2C(=O)NC(=S)NNC(=O)c2ccncc2)cc1 | n | -4.6 | n | n | n
CCc1ccc(/C=N\NC(=O)c2ccc(Br)o2)s1 | n | -4.9 | n | n | n
COc1ccc2c(=O)c(-c3ccccc3C)c(C)oc2c1 | 9.3 | n | n | n | n
CC(/C=C1\NC(=S)NC1=O)=C\c1ccccc1 | n | -5.1 | n | n | n
N#Cc1ccccc1Oc1ccccc1C=O | n | n | n | 27 | n
O=C(OCc1nc2ccsc2c(=O)[nH]1)c1ccc(Cl)s1 | n | n | n | n | n
COc1ccc(S(=O)(=O)N2CCC3(CC2)OCCN3S(=O)(=O)c2ccccc2)cc1OC | n | n | n | n | n
O=C(O)CN1C(=O)/C(=C/C=C/c2ccccc2)SC1=S | n | n | n | n | n
O=C(COC(=O)CNC(=O)C1CCCCC1)Nc1ccc(Cl)cc1F | n | n | n | n | n
Cc1ccc2c(c1)N(C)/C(=C/c1cccc[n+]1CCO)S2 | n | n | -7.3 | n | n
Cc1ccc(C(=O)NNc2cc(=O)n(C)c(=O)n2C)cc1C | n | -5.1 | n | n | n
Cc1cc(OCC(=O)NCCCN2CCCC2=O)c2c(C)c(C)c(=O)oc2c1 | n | n | n | n | n
N#C/C(=C/c1ccc(-c2cc(C(=O)O)cc(C(=O)O)c2)o1)c1nc2ccccc2s1 | n | n | n | 27 | n
COc1ccc(NC(=O)/C(C#N)=C\c2ccc(N3CCOCC3)o2)cc1 | n | n | -8.6 | n | n
CCC(=O)OCCNc1cc(SCCC(=O)OC)c2nonc2c1[N+](=O)[O-] | n | n | n | n | n
COC(=O)c1ccc(NC(=O)CSc2nc(=O)n3cccc(C)c3n2)cc1 | n | n | n | n | n
O=Cc1cccc(OC(=O)Nc2ccccc2)c1 | n | n | n | n | n
CCN1C(=O)CS/C1=C(\C#N)S(=O)(=O)c1ccccc1 | n | n | n | 41 | n
SMILES | MrgX1 PAM | MrgX1 antagonist | RGS4 act | MrgX1 ag | RGS4 inh
Cc1cccc(N2CCN(C(=O)c3ccc4c(c3)OCCO4)CC2)c1C | n | n | n | n | n
Cc1nc(C)c(-c2nnc(-c3ccc(C(C)(C)C)cc3)o2)cc1C(=O)NN | n | -6 | n | n | n
Cc1ccc(C(=O)Nc2cccc(C(=O)NCc3ccccc3)c2)o1 | n | n | n | n | n
CC(C)C(NC(=O)c1ccccc1NC(=O)c1ccccc1)C(=O)NNC(=O)c1ccncc1 (stereo not given) | n | n | n | n | n
Cc1cc(NCc2ccccc2)n2ncc(-c3ccccc3)c2n1 | n | n | -8.73 | n | n
CN(CC(=O)Nc1cccc(F)c1)C(=O)CCc1nc2cc(S(=O)(=O)N3CCOCC3)ccc2n1C | n | n | n | n | n
CCCCC1=CC2=CC(=O)C(C)(OC(=O)CC)C(=O)C2=CN1CCc1ccccn1 (stereo not given) | n | n | n | n | n
COc1ccc(-c2csc(NC(=O)CSCC(=O)Nc3cc(C)on3)n2)cc1OC | n | n | n | 29 | n
Cc1ccc(-c2nnc(SCC(=O)NC(=O)Nc3ccc(C)cc3C)n2N)cc1 | n | n | n | n | n
C=C1c2cc(C)ccc2NC(=O)N1c1ccc(C)cc1 | n | n | n | n | n
COc1ccccc1NC(=S)N/N=C/c1ccc(O)cc1 | 9 | n | n | n | n
CC(C)C(CCNC1CCN(C)CC1)c1ccc(Cl)cc1 (stereo not given) | n | n | n | n | n
CCc1nnc(NC(=O)c2ccc(Br)c(S(=O)(=O)N3CCOCC3)c2)s1 | n | n | n | n | n
OC(COc1ccc(C2C=CCC2)cc1)CN1CCCCC1 (stereo not given) | n | n | -7 | n | n
COc1ccccc1NS(=O)(=O)c1c(C)[nH]c(C)c1C(=O)N1CCCC1 | n | n | n | n | n
Nc1nonc1NC(=O)NN=C1CCCCC1 | n | -5.9 | n | n | n
CN1CCN(c2nc3c(c(=O)[nH]c(=O)n3C)n2Cc2ccccc2)CC1 | n | n | n | n | n
N#C/C(=C\c1ccc(C#N)cc1)C(=O)N1CCCC1 | n | n | n | n | 5.14
CC1=NN(c2ccc(Br)cc2)C(=O)/C1=C/c1cccs1 | 14 | n | n | n | n
O=C(Nc1ccc(CN2CCCCC2)cc1)c1cc(Br)ccc1Cl | n | -5.5 | n | n | n
CCOc1cc(/C=C(/C#N)C(=O)Nc2ccc(O)cc2)cc(Br)c1O | n | n | n | 62 | n
NC(=Nc1ccccc1)Nc1ccccc1 | n | n | -8.5 | 84 | n
CCOC(=O)C1CCN(C(=O)C2CCN(c3nc4ccc(OC)cc4s3)CC2)CC1 | n | -5.5 | n | n | n
Cc1ccc2c(c1)S/C(=C/c1ccc[n+](C)c1)N2CCO | n | n | -7 | n | n
O=C(Nc1cccc(F)c1)Nc1ccnn1C1CCN(C(=O)CCN2CCCO2)CC1 | n | n | n | n | n
O=C1Nc2ccccc2/C1=C/c1cnc(-c2ccccc2)[nH]1 | n | n | -7 | n | n
CCOc1ccccc1N(CC(=O)NCc1ccco1)C(=O)CCC(=O)Nc1nccs1 | n | n | n | n | n
N#C/C(=C\c1cccnc1)c1nc2c(s1)CCCC2 | n | -5.5 | n | n | n
O=C(CCCO)c1ccc2c(c1)OCCO2 | n | n | n | n | n
CCCC(C)NC(=O)c1cc(C(=O)OC)cc([N+](=O)[O-])c1 (stereo not given) | n | -5.2 | n | n | n
